Reference: ChEMBL document CHEMBL3232802, “6-Amino-2,4,5-trimethylpyridin-3-ols: a new general synthetic route and antiangiogenic activity” (2014)

How the values were obtained:
Chorioallantoic membrane [1] = assay: Antiangiogenic activity in chicken chorioallantoic membrane assessed as inhibition of VEGF-induced blood vessel formation at 0.01 nmol […] measured after 3 days; format: functional, cell membranes; conditions: Gallus gallus
Chorioallantoic membrane [2] = assay: Antiangiogenic activity in human A549 cells inoculated chicken chorioallantoic membrane assessed as inhibition of blood vessel formation at 0.01 pmol after 3 days; format: functional, Gallus gallus
In short: (§1)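 A549 lung cancer cells (2 × 10⁶ cells/CAM) in Matrigel inoculated onto CAM instead of VEGF, then compound at varied doses; three days at 37 °C, 55% humidity. Vessel branch points within tumor region counted double-blind by two observers; mean ± S.E.M.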

A549 [3] = assay: Cytotoxicity against human A549 cells inoculated with chicken chorioallantoic membrane assessed as tumor inhibition at 0.1 pmol after 3 days; format: functional
In short: (§2)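 A549 cells (2 × 10⁶ cells/CAM) in Matrigel implanted on CAM, then compound at different concentrations; incubated three days at 37 °C, 55% humidity. Tumor mass grown on CAM isolated and weighed; mean ± S.E.M.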

A549 [4] = assay: Cytotoxicity against human A549 cells inoculated with chicken chorioallantoic membrane assessed as tumor inhibition after 3 days; format: functional, cell-based; in short: as §2
Chorioallantoic membrane [5] = assay: Antiangiogenic activity in human A549 cells inoculated chicken chorioallantoic membrane assessed as inhibition of blood vessel formation at 1 pmol after 3 days; format: functional, Gallus gallus; in short: as §1
Chorioallantoic membrane [6] = assay: Antiangiogenic activity in chicken chorioallantoic membrane assessed as inhibition of VEGF-induced blood vessel formation treated 30 mins before VEGF addition measured after 3 days; format: functional; conditions: Gallus gallus
Chorioallantoic membrane [7] = assay: Antiangiogenic activity in human A549 cells inoculated chicken chorioallantoic membrane assessed as inhibition of blood vessel formation at 0.1 pmol after 3 days; format: functional, Gallus gallus; in short: as §1
Chorioallantoic membrane [8] = assay: Antiangiogenic activity in human A549 cells inoculated chicken chorioallantoic membrane assessed as inhibition of blood vessel formation after 3 days; format: functional, cell-based; conditions: Gallus gallus; in short: as §1
A549 [9] = assay: Cytotoxicity against human A549 cells inoculated with chicken chorioallantoic membrane assessed as tumor inhibition at 1 pmol after 3 days; format: functional; in short: as §2
A549 [10] = assay: Cytotoxicity against human A549 cells inoculated with chicken chorioallantoic membrane assessed as tumor inhibition at 0.01 pmol after 3 days; format: functional; in short: as §2

SMILES: Cc1nc(Nc2ccccc2)c(C)c(C)c1O
- inhibition (Chorioallantoic membrane [1]): 69.4%

SMILES: Cc1nc(NCc2ccccc2)c(C)c(C)c1O
- inhibition (Chorioallantoic membrane [1]): 56.7%

SMILES: Cc1nc(N)c(C)c(C)c1O
- inhibition (INH) (Chorioallantoic membrane [2]): 16.6%
- inhibition (INH) (A549 [3]): 25.2%
- inhibition (A549 [4]): Dose-dependent effect
- inhibition (INH) (Chorioallantoic membrane [5]): 20.7%
- ID50 (Chorioallantoic membrane [6]): 3.2 pg
- inhibition (Chorioallantoic membrane [6]): Dose-dependent effect
- inhibition (INH) (Chorioallantoic membrane [7]): 18%
- inhibition (Chorioallantoic membrane [8]): Dose-dependent effect
- inhibition (INH) (A549 [9]): 27.4%
- inhibition (INH) (A549 [10]): 20.5%
- inhibition (Chorioallantoic membrane [1]): 80.9%

SMILES: Cc1nc(NC2CCCCC2)c(C)c(C)c1O
- inhibition (Chorioallantoic membrane [1]): 36.8%

SMILES: Cc1nc(Nc2ccc(Br)cc2)c(C)c(C)c1O
- inhibition (Chorioallantoic membrane [1]): 61.7%

SMILES: CCCCCCCCCCCCCCCCNc1nc(C)c(O)c(C)c1C
- inhibition (Chorioallantoic membrane [1]): 30.1%

SMILES: Cc1nc(N(C)c2ccccn2)c(C)c(C)c1O
- inhibition (Chorioallantoic membrane [1]): 42.2%

SMILES: CN(C)c1ccc(/C=C2\C(=O)Nc3ccccc32)cc1
- inhibition (INH) (Chorioallantoic membrane [2]): 20.8%
- inhibition (INH) (A549 [3]): 23.4%
- inhibition (A549 [4]): Dose-dependent effect
- inhibition (INH) (Chorioallantoic membrane [5]): 36.2%
- ID50 (Chorioallantoic membrane [6]): 10.5 pg
- inhibition (Chorioallantoic membrane [6]): Dose-dependent effect
- inhibition (INH) (Chorioallantoic membrane [7]): 25.1%
- inhibition (Chorioallantoic membrane [8]): Dose-dependent effect
- inhibition (INH) (A549 [9]): 26.8%
- inhibition (INH) (A549 [10]): 16.2%
- inhibition (Chorioallantoic membrane [1]): 70.5%

SMILES: Cc1nc(N2CCOCC2)c(C)c(C)c1O
- inhibition (Chorioallantoic membrane [1]): 59%

SMILES: Cc1nc(Nc2ccccc2C(C)C)c(C)c(C)c1O
- inhibition (Chorioallantoic membrane [1]): 55.3%

SMILES: Cc1nc(N2CCN(C)CC2)c(C)c(C)c1O
- inhibition (Chorioallantoic membrane [1]): 24.7%

SMILES: Cc1nc(Nc2ccc([N+](=O)[O-])cc2)c(C)c(C)c1O
- inhibition (INH) (Chorioallantoic membrane [2]): 19.9%
- inhibition (INH) (A549 [3]): 44.4%
- inhibition (A549 [4]): Dose-dependent effect
- inhibition (INH) (Chorioallantoic membrane [5]): 34.5%
- ID50 (Chorioallantoic membrane [6]): 4.4 pg
- inhibition (Chorioallantoic membrane [6]): Dose-dependent effect
- inhibition (INH) (Chorioallantoic membrane [7]): 25.6%
- inhibition (Chorioallantoic membrane [8]): Dose-dependent effect
- inhibition (INH) (A549 [9]): 50.1%
- inhibition (INH) (A549 [10]): 25.3%
- inhibition (Chorioallantoic membrane [1]): 75%

SMILES: Cc1nc(N(c2ccccc2)c2ccccc2)c(C)c(C)c1O
- inhibition (Chorioallantoic membrane [1]): 65.4%

SMILES: Cc1nc(NCCCOc2nc(C)c(O)c(C)c2C)c(C)c(C)c1O
- inhibition (Chorioallantoic membrane [1]): 67.3%

SMILES: Cc1nc(Nc2ccc3c(c2)OCO3)c(C)c(C)c1O
- inhibition (Chorioallantoic membrane [1]): 62.4%

SMILES: CCCCCCNc1nc(C)c(O)c(C)c1C
- inhibition (Chorioallantoic membrane [1]): 53.7%

SMILES: Cc1nc(-n2cccc2)c(C)c(C)c1O
- inhibition (Chorioallantoic membrane [1]): 44%

SMILES: Cc1nc(N2CCCC2)c(C)c(C)c1O
- inhibition (Chorioallantoic membrane [1]): 69.5%

SMILES: Cc1nc(NCCCO)c(C)c(C)c1O
- inhibition (Chorioallantoic membrane [1]): 46.3%
